One series has as its system HL-60. Description: Antiproliferative activity against human HL60 cells after 62 hrs by MTS assay. Particulars: HL-60, 62 h. The format is functional, cell-based. The gist of the method:
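HL-60 cells kept in RPMI-1640 with 10% heat-inactivated FBS, penicillin/streptomycin, 37 °C, 5% CO2. Seeded at 2.0 × 10^4 cells/mL with increasing compound concentrations for 62 h. MTS reagent added, formazan absorbance read at 492/620 nm after 2 h. IC50 from linear regression of viability against log concentration. Mean ± SD of triplicate tests.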
In general terms: Tetrazolium assays rely on reduction of a dye to a coloured formazan, in cell work by metabolically active cells.

A short description of series [1]: Drug uptake in human HL60 cells at 100 uM after 3 hrs by indirect competitive ELISA. The format is ADME, cell-based. The following applies: hl-60, 3 h. In a few lines:
(§1)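 HL-60 cells at 5.0 × 10^5 cells/mL were preincubated 1 h, then exposed to compound (final 1, 10 or 100 μM) for 3 h. Cells were washed three times in PBS and lysed in RIPA buffer on ice for 20 min. Cleared supernatant was run in icELISA: HT–HSA coated plate, competition with mAb 1D2, HRP anti-mouse IgG, ABTS, A405. Result given as ng per 5 × 10^6 cells and uptake rate %.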
On the technique in general: An ELISA detects its analyte on a solid surface through an enzyme-linked reagent.

The nature of series [2]: Drug uptake in human HL60 cells at 10 uM after 3 hrs by indirect competitive ELISA. The format is ADME, cell-based. The following applies: hl-60, 3 h. The gist of the method: as §1
The nature of series [3]: Drug uptake in human HL60 cells at 1 uM after 3 hrs by indirect competitive ELISA. The format is ADME, cell-based. Particulars: hl-60, 3 h. The gist of the method: as §1

The IC50 is the concentration at which inhibition is half-maximal. A low value points to greater potency.

Each structure is given as a SMILES string.

`COC(=O)C[C@](O)(CCCC(C)(C)O)C(=O)O[C@@H]1C(OC)=C[C@]23CCCN2CCc2cc4c(cc2[C@H]13)OCO4` [OMACETAXINE MEPESUCCINATE]: the IC50 with HL-60 was determined as 0.022 µM.

The compound `COC1=C[C@]23CCCN2C(=O)c2cc4c(cc2[C@@H]3[C@@H]1OC(=O)[C@@](O)(CCC(C)(C)O)CC(=O)O)OCO4` had an IC50 with HL-60 greater than 100 µM. For `COC1=C[C@]23CCC(=O)N2CCc2cc4c(cc2[C@@H]3[C@@H]1OC(=O)[C@@](O)(CCC(C)(C)O)CC(=O)O)OCO4`, in the series with HL-60, the IC50 was greater than 100 µM.

For `COC(=O)C[C@](O)(CCC(C)(C)O)C(=O)O[C@@H]1C(OC)=C[C@]23CCCN2CCc2cc4c(cc2[C@H]13)OCO4` [HARRINGTONINE], the midpoint of inhibition in the series with HL-60, the IC50, lay at 0.047 µM. For the same compound, the figures for the Drug uptake in series [1], in series [2] and in series [3] were 0.35%, 0.61% and 3.34%, respectively.

`COC(=O)C[C@](O)(CCC(C)(C)O)C(=O)O[C@@H]1C(OC)=C[C@]23CCCN2C(=O)c2cc4c(cc2[C@H]13)OCO4`: in the series on HL-60, the IC50 was greater than 100 µM. Still for that read-out and setting: with `COC1=C[C@]23CCCN2CCc2cc4c(cc2[C@@H]3[C@@H]1OC(=O)[C@@](O)(CCC(C)(C)O)CC(=O)O)OCO4` the figure was greater than 100 µM. Still for that read-out and setting: the figure for `COC1=C[C@]23CCCN2CCc2cc4c(cc2[C@@H]3[C@@H]1O)OCO4` [CEPHALOTAXINE] is 61.2 µM. In turn, `COC(=O)C[C@](O)(CCC(C)(C)O)C(=O)O[C@@H]1C(OC)=C[C@]23CCC(=O)N2CCc2cc4c(cc2[C@H]13)OCO4` showed an IC50 in the series on HL-60 greater than 100 µM. Besides, the Drug uptake in series [1] amounted to 0.02%; in series [2] it was 0.02%; in series [3], 0.09%.
